Experimental data from ChEMBL document CHEMBL1124316, “Synthesis and activity of nonhydrolyzable pseudomonic acid analogues” (J Med Chem, 1989).
Values after ≈ are worked out from the molar mass of the structure shown.

Assays:
[1] = test system: Staphylococcus epidermidis; assay: In vitro antibacterial activity against Staphylococcus epidermidis 3519; assay type: functional
Procedure, shortened: (§1)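 MICs were determined by agar dilution on brain heart infusion agar, with an inoculum of 10⁴ cfu/spot. Strains were either clinical isolates kept frozen in a culture collection or ATCC strains.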

[2] = test system: Escherichia coli; assay: In vitro antibacterial activity against Escherichia coli SS; assay type: functional; procedure, shortened: as §1
[3] = test system: Streptococcus agalactiae; assay: In vitro antibacterial activity against Streptococcus agalactiae CMX 508; assay type: functional; procedure, shortened: as §1
[4] = molecular target: Isoleucine--tRNA ligase (Escherichia coli K-12, UniProt P00956); assay: Inhibitory activity against Isoleucyl-tRNA synthetase
Procedure, shortened: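 Isoleucyl-tRNA synthetase was isolated from Escherichia coli and purified to homogeneity. IC50 values were measured by the ATP-pyrophosphate exchange assay.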

[5] = test system: Staphylococcus aureus; assay: In vitro antibacterial activity against Staphylococcus aureus ATCC […]; assay type: functional; procedure, shortened: as §1
[6] = test system: Escherichia coli; assay: In vitro antibacterial activity against Escherichia coli Juhl; assay type: functional; procedure, shortened: as §1
[7] = test system: Streptococcus pyogenes; assay: In vitro antibacterial activity against Streptococcus pyogenes EES 61; assay type: functional; procedure, shortened: as §1
[8] = Escherichia coli, read-out: MIC
[9] = Streptococcus pyogenes, read-out: MIC

Sequence of Isoleucine--tRNA ligase (P00956 whole entry): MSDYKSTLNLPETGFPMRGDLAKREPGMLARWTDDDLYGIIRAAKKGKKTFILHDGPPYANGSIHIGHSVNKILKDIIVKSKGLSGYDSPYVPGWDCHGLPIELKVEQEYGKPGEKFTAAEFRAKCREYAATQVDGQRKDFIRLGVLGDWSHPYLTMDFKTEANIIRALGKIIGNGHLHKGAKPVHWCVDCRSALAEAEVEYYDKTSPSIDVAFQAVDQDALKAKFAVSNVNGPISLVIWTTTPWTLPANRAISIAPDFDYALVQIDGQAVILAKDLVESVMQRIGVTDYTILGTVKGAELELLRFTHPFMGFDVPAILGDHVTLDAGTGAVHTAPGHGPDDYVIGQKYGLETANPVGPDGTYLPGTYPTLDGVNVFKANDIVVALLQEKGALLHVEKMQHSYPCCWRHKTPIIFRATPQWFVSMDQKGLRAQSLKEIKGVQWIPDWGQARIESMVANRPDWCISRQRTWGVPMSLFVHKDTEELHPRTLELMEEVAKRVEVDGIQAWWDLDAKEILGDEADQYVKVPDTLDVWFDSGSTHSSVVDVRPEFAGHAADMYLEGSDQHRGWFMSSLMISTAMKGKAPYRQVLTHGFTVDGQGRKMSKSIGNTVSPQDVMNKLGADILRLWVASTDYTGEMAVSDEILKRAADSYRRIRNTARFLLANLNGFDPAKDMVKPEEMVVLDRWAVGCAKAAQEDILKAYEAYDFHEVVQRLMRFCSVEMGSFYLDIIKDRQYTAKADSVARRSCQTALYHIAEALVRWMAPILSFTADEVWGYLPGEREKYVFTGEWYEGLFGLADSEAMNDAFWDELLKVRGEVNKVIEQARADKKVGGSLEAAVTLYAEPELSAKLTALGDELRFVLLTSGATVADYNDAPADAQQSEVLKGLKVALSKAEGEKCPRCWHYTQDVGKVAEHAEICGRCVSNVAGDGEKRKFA

Row | SMILES | MIC [1] [µg/mL] | MIC [2, 8] [µg/mL] | MIC [3] [µg/mL] | IC50 [4] [µM] | MIC [5] [µg/mL] | MIC [6] [µg/mL] | MIC [7, 9] [µg/mL] | MIC [2] [µg/mL] | MIC [7] [µg/mL]
1 | C/C(=C/Sc1ccccc1)C[C@@H]1OC[C@H](C[C@@H]2O[C@H]2[C@@H](C)[C@H](C)O)[C@@H](O)[C@H]1O | 50 (≈ 122 µM) | 12.5 (≈ 30.6 µM) | 50 (≈ 122 µM) | 46.5 | 25 (≈ 61.2 µM) | > 100 | 12.5 (≈ 30.6 µM) | – | –
2 | C/C(=C\Sc1ccccc1)C[C@@H]1OC[C@H](C[C@@H]2O[C@H]2[C@@H](C)[C@H](C)O)[C@@H](O)[C@H]1O | 6.2 (≈ 15.2 µM) | 1.56 (≈ 3.82 µM) | 6.2 (≈ 15.2 µM) | 11 | 3.1 (≈ 7.59 µM) | > 100 | 3.1 (≈ 7.59 µM) | – | –
3 | COC(=O)CCCCCCCCCC(=O)/C=C(\C)C[C@@H]1OCC(C[C@@H]2O[C@H]2[C@@H](C)[C@H](C)O)[C@@H](O)[C@H]1O (some centres undefined) | 0.39 (≈ 0.761 µM) | 0.05 (≈ 0.0975 µM) | 3.1 (≈ 6.05 µM) | 3.32 | 0.39 (≈ 0.761 µM) | 50 (≈ 97.5 µM) | 0.1 (≈ 0.195 µM) | – | –
4 | C/C(=C\C(=O)c1ccccc1)C[C@@H]1OCC(C[C@@H]2O[C@H]2[C@@H](C)[C@H](C)O)[C@@H](O)[C@H]1O (some centres undefined) | 0.39 (≈ 0.964 µM) | 0.2 (≈ 0.494 µM) | 3.1 (≈ 7.66 µM) | 0.494 | 0.2 (≈ 0.494 µM) | 100 (≈ 247 µM) | 0.39 (≈ 0.964 µM) | – | –
5 | COC(=O)CCCCCCCCOC(=O)/C=C(\C)C[C@@H]1OCC(C[C@@H]2O[C@H]2[C@@H](C)[C@H](C)O)[C@@H](O)[C@H]1O (some centres undefined) | 0.39 (≈ 0.758 µM) | 0.05 (≈ 0.0972 µM) | 0.78 (≈ 1.52 µM) | 1.17 | 0.2 (≈ 0.389 µM) | 50 (≈ 97.2 µM) | 0.1 (≈ 0.194 µM) | – | –
6 | C[C@H]([C@@H]1O[C@H]1CC1CO[C@@H](CC2=CC(=O)OC2)[C@H](O)[C@@H]1O)[C@H](C)O (some centres undefined) | 100 (≈ 292 µM) | 25 (≈ 73 µM) | 100 (≈ 292 µM) | 794 | 100 (≈ 292 µM) | > 100 | 6.2 (≈ 18.1 µM) | – | –
7 | COC(=O)CCCCCCCCOC/C=C(\C)C[C@@H]1OCC(C[C@@H]2O[C@H]2[C@@H](C)[C@H](C)O)[C@@H](O)[C@H]1O (some centres undefined) | > 100 | 12.5 (≈ 25 µM) | > 100 | 1.7 | > 100 | > 100 | 100 (≈ 200 µM) | – | –
8 | CSC(CCCCCCCCCC(=O)/C=C(\C)C[C@@H]1OCC(C[C@@H]2O[C@H]2[C@@H](C)[C@H](C)O)[C@@H](O)[C@H]1O)(SC)SC (some centres undefined) | 1.56 (≈ 2.57 µM) | 6.2 (≈ 10.2 µM) | > 100 | 14.8 | 1.56 (≈ 2.57 µM) | > 100 | 1.56 (≈ 2.57 µM) | – | –
9 | CCCCS(=O)(=O)/C=C(\C)C[C@@H]1OCC(C[C@@H]2O[C@H]2[C@@H](C)[C@H](C)O)[C@@H](O)[C@H]1O (some centres undefined) | > 100 | > 100 | > 100 | 181 | > 100 | > 100 | 25 (≈ 59.4 µM) | – | –
10 | COC(=O)CCCCCCCCSC/C=C(\C)C[C@@H]1OCC(C[C@@H]2O[C@H]2[C@@H](C)[C@H](C)O)[C@@H](O)[C@H]1O (some centres undefined) | > 100 | 25 (≈ 48.4 µM) | > 100 | 18.4 | 100 (≈ 194 µM) | > 100 | 50 (≈ 96.8 µM) | – | –
11 | C[C@H]([C@@H]1O[C@H]1CC1CO[C@@H](Cc2ccoc2)[C@H](O)[C@@H]1O)[C@H](C)O (some centres undefined) | > 100 | 100 (≈ 306 µM) | > 100 | > 1230 | > 100 | > 100 | > 100 | – | –
12 | COC(=O)CCCCCCCCOC(=O)CC(=O)C[C@@H]1OCC(C[C@@H]2O[C@H]2[C@@H](C)[C@H](C)O)[C@@H](O)[C@H]1O (some centres undefined) | > 100 | > 100 | > 100 | > 774 | > 100 | > 100 | > 100 | – | –
13 | CCCCSC/C=C(\C)C[C@@H]1OCC(C[C@@H]2O[C@H]2[C@@H](C)[C@H](C)O)[C@@H](O)[C@H]1O (some centres undefined) | > 100 | 50 (≈ 124 µM) | > 100 | 390 | > 100 | > 100 | 100 (≈ 248 µM) | – | –
14 | CCCCS/C=C(\C)C[C@@H]1OCC(C[C@@H]2O[C@H]2[C@@H](C)[C@H](C)O)[C@@H](O)[C@H]1O (some centres undefined) | 0.78 (≈ 2.01 µM) | 0.78 (≈ 2.01 µM) | 3.1 (≈ 7.98 µM) | 5.4 | 1.56 (≈ 4.01 µM) | > 100 | 0.78 (≈ 2.01 µM) | – | –
15 | C/C(=C\C(=O)OCCCCCCCCC(=O)[O-])C[C@@H]1OCC(C[C@@H]2O[C@H]2[C@@H](C)[C@H](C)O)[C@@H](O)[C@H]1O.[Na+] (some centres undefined) | 0.1 | 0.2 | 0.78 | 0.191 | 0.1 | > 100 | 0.1 | – | –
16 | CCCCOC/C=C(\C)C[C@@H]1OCC(C[C@@H]2O[C@H]2[C@@H](C)[C@H](C)O)[C@@H](O)[C@H]1O (some centres undefined) | 100 (≈ 259 µM) | 12.5 (≈ 32.3 µM) | > 100 | 51.7 | 100 (≈ 259 µM) | > 100 | 50 (≈ 129 µM) | – | –
17 | CCCCS/C=C(/C)C[C@@H]1OCC(C[C@@H]2O[C@H]2[C@@H](C)[C@H](C)O)[C@@H](O)[C@H]1O (some centres undefined) | > 100 | 100 (≈ 257 µM) | > 100 | 744 | > 100 | > 100 | > 100 | – | –
18 | CCCC[S+]([O-])/C=C(\C)C[C@@H]1OCC(C[C@@H]2O[C@H]2[C@@H](C)[C@H](C)O)[C@@H](O)[C@H]1O (stereo in doubt; 14) | – | – | – | 171 | – | – | – | 100 (≈ 247 µM) | >100
19 | CCCC[S+]([O-])/C=C(\C)C[C@@H]1OCC(C[C@@H]2O[C@H]2[C@@H](C)[C@H](C)O)[C@@H](O)[C@H]1O (stereo in doubt; 15) | > 100 | 100 (≈ 247 µM) | > 100 | > 989 | > 100 | > 100 | 100 (≈ 247 µM) | – | –
